KCNK3 inh – human KCNK3 channel inhibition, primary screen | CHO-KCNK3 thallium flux, FluxOR fluorescence; active compounds read low | AID 602410 | actives 0.84% (n = 340,000) | B-score at 10 µM;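 active = B-score under library mean minus 4 SD, starting fluorescence ratio at most library mean plus 5 SD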;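 note: more negative B-score means stronger inhibition of thallium flux through KCNK3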
PHOSPHO1 block – inhibitors of human PHOSPHO1 phosphatase | Q8TCT1 | recombinant PHOSPHO1, absorbance phosphatase assay | inhibition, % at 13.3 µM | actives 1.1% (n = 290,000) | AID 1565; in the data active = inhibition above about 60%
KCNQ1 inh – inhibitors of human KCNQ1 potassium channel | B-score at 10 µM | P51787 | actives 1.3% (n = 310,000) | AID 2642 | CHO-K1 KCNQ1, FluxOR thallium flux fluorescence; active compounds read high;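 active = compounds whose thallium flux B-score, printed positive for inhibition, exceeds three library SD while starting fluorescence stays within three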;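 note: channel opened by potassium depolarization with thallium stimulus after 20 min compound exposure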
Target sequence (P51787 whole entry, looked up): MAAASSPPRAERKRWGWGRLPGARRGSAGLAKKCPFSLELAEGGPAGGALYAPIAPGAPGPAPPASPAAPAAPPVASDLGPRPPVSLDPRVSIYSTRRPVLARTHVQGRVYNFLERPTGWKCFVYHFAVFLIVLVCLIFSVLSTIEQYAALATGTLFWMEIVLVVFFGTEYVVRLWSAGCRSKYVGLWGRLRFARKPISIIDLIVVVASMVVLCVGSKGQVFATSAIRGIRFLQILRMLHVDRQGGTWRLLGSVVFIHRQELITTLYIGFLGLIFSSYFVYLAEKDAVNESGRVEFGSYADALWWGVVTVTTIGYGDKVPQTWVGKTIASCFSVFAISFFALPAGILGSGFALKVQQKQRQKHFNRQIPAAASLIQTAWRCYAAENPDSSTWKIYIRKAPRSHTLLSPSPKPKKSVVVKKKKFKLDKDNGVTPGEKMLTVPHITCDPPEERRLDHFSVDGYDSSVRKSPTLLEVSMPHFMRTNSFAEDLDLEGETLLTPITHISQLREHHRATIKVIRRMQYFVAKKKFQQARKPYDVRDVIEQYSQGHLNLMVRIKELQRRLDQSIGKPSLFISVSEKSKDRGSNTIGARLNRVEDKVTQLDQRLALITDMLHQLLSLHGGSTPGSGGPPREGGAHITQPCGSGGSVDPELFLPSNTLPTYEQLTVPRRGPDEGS
hERG rescue – shields human hERG channel from block by proarrhythmic agents; CHO-hERG, FluxOR thallium flux, dofetilide IC70 present; activation (rescue from dofetilide block), less the hit threshold, % at 10 µM; actives 0.51% (n = 310,000);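 active = activation above the mean of controls blocked by dofetilide plus 5 SD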;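 note: thallium influx through hERG after potassium depolarization seen as dye fluorescence rise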
KCNQ1 pot – potentiators or activators of human KCNQ1 potassium channel; P51787; CHO-K1 KCNQ1, thallium flux FluxOR fluorescence; active compounds read high; B-score at 10 µM; actives 0.35% (n = 310,000); AID 2648;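 active = fluorescence ratio B-score, a plate-corrected score, at least three library SD, with initial intensity B-score within 5 SD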
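Medium – assay buffer, equal DMSO in all wells · Material – CHO-K1 cell line with stable KCNQ1 potassium channel expression · Signal – kinetic FluxOR thallium fluorescence, 10-s 1-Hz baseline, 110-s post-stimulus read · Compound – single concentration per compound, DMSO matched to controls · Schedule – 37 °C overnight plating, 90-min dark dye load, 20-min compound pretreatment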
KCNK9 block – inhibitors of human KCNK9 two-pore domain potassium channel; Q9NPC2; HEK293 KCNK9, FluxOR thallium flux fluorescence; active compounds read low; B-score at 10 µM; actives 1.2% (n = 310,000);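 active = ratio B-score over 3 SD below the library mean, with starting fluorescence within 5 SD of its mean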;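 note: negative B-score means less thallium flux so channel inhibition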
KCNK3 confirm – confirmation of human KCNK3 two-pore domain potassium channel inhibitors | ratio percent of control, % at 10 µM | AID 651638 | CHO-KCNK3 thallium flux, FluxOR fluorescence; 0% buffer, 100% carvedilol maximal block | actives 99% (n = 2,400) | shares compounds with KCNK3 inh;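 active = ratio percent of control, averaged over triplicates, above buffer control mean plus 5 SD, cut at about 64% in these data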;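 note: ratio is the fluorescence rise from min to max over baseline after thallium stimulus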
KCNK3 uninduced – activity in cells without induced KCNK3 expression; shares compounds with KCNK3 inh; actives 40% (n = 2,400); thallium flux ratio (lower = more inhibition) at 10 µM; AID 651747; non-induced KCNK3 parental cells, FluxOR thallium flux; active compounds read low;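 active = thallium flux ratio, averaged over three wells, more than 5 SD below the buffer control mean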;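 note: host cells are CHO cells without KCNK3 induction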
Hits are given with their value; - = inactive; . = no result given. An excerpt weighted towards active compounds, which were near 4% of everything screened.

SMILES	KCNK3 inh	PHOSPHO1 block	KCNQ1 inh	hERG rescue	KCNQ1 pot	KCNK9 block	KCNK3 confirm	KCNK3 uninduced
CN(C)CC(O)COc1cccc(OCC(O)CN(C)C)c1 (configuration not stated)	-	-	-	-	-	-	.	.
Clc1cccc(OCc2nnc(-c3ccccc3Br)o2)c1	-11	-	-	-	-	-	105	-
O=C(Nc1ccccc1N1CCCCC1)c1cccc(OC(F)F)c1	-10.2	-	-	-	-	-	116.7	0.15
O=S(=O)(c1cccc(COc2c(Cl)cccc2Cl)c1)N1CCOCC1	-9.5	.	-	-	-	-	120	-
C#CCN1C(C)=C(C(=O)OC)C(c2cccc([N+](=O)[O-])c2)C(C(=O)OCC)=C1C (configuration not stated)	-12	.	.	.	.	.	109	-
O=C(CO/N=C/c1ccc(OC(F)F)cc1)NC1CCCC1	-	-	-	-	-	-	.	.
O=S(=O)(c1cccc(COc2ccc(Cl)cc2Cl)c1)N1CCOCC1	-9.9	-	-	-	-	-	122	0.16
O=C(NN=C1C2CC3CC(C2)CC1C3)c1cc(Cl)ccc1O	-	-	-	-	-	-	.	.
C=CCn1c(SCC(=O)c2cccs2)nc2sc(CC)cc2c1=O	-11	-	-	-	-	-	128	-
COc1ccc(N=Cc2c(C)[nH][nH]c2=O)cc1	-	-	-	-	-	-	.	.
COc1ccc(NC(=O)c2ccccc2NC(=O)C2CC=CCC2C(=O)O)cc1 (configuration not stated)	-	-	-	-	-	-	.	.
c1ccc(OCCCCn2cnc3ccccc32)cc1	-	-	-	-	-	-	.	.
COc1cc(Cl)c(C)cc1NC(=O)CSc1ccccc1	-9.4	-	-	-	-	-	113	-
C=CCc1cc(C(=O)N2CCCCC2)ccc1O	-	-	-	-	-	-	.	.
CC(=O)NNC(=O)N1Cc2ccccc2Oc2ccc(Cl)cc21	-	.	-	-	-	-	.	.
Cc1ccc(C(=O)NNc2cc(=O)n(C)c(=O)n2C)cc1C	-	-	-	-	-	-	.	.
Oc1ccc2ccccc2c1C=NC12CN3CCN(CN(C3)C1)C2	-	-	-	-	-	-	.	.
COc1cc(-c2cc(C(=O)Nc3ccccc3N3CCOCC3)c3ccccc3n2)cc(OC)c1OC	-9.01	-	6	-	-	-	102.0	0.158
O=C(CCSc1ccccc1)Nc1nc2c(s1)COc1ccccc1-2	-9.4	-	-	-	-	-	105	-
COCCNC(=O)C12CC3CC(C1)CC(c1ccccc1)(C3)C2	-	-	-	-	-	-	.	.
Cc1cc(C)cc(NC(=S)N2CCN(c3ncc(C(F)(F)F)cc3Cl)CC2)c1	-	-	-	-	-	-	.	.
COc1ccccc1CC(=O)N(Cc1ccccc1)c1cccc(C)c1	-12	-	-	-	-	-	103	0.15
Cc1cc(C)cc(C(=O)Nc2cccc(NC(=O)c3ccco3)c2)c1	-11	-	-	-	-	-8	101	-
O=C(Cc1cccs1)NNC(=S)NCc1ccc(Cl)cc1	-11	100	-	-	-	-7.7	77	-
CCOc1ccc(NC(=O)CCCCn2c(=O)[nH]c3ccsc3c2=O)cc1	-	-	-	-	-	-	.	.
SMILES	KCNK3 inh	PHOSPHO1 block	KCNQ1 inh	hERG rescue	KCNQ1 pot	KCNK9 block	KCNK3 confirm	KCNK3 uninduced
CCN1CCc2c(OCc3ccccc3)cccc2C1=O	-	-	-	-	-	-	.	.
Cc1ccc(C23CC4CC(CC(CC(=O)NC(C)(C)CO)(C4)C2)C3)cc1	-	-	-	-	-	-	.	.
C=CCNc1nc(C(=O)OCC(=O)Nc2ccccc2C(F)(F)F)cs1	-	.	.	.	.	.	.	.
CCCCC(=O)NC(=S)NNC(=O)c1ccc(OC)cc1	-	-	-	-	-	-	.	.
O=C(C1=C[C@@H](C2CC2)C[C@@H](OCc2ccc(CO)cc2)O1)N1CCOCC1	-	-	-	-	-	-	.	.
CCOC(=O)C1CCN(c2nc3c(C)cccn3c(=O)c2/C=C(\C#N)S(=O)(=O)c2ccccc2)CC1	-9.3	-	-	-	-	-	95	-
COCc1c(C(=O)N2CCc3ccccc32)oc2ccccc12	-11	-	-	-	-	-	86	-
O=C1/C(=C/c2ccc(Br)cc2)Oc2cc(O)ccc21	-12	-	6	-	-	-	119	0.13
COc1ccc(/C=C(/C#N)C(=O)Nc2ccc(C)cc2C)cc1C(=O)O	-	-	-	-	-	-	.	.
COc1cc(C(=S)N2CCOCC2)ccc1OC(=O)c1cc(OC)c(OC)c(OC)c1	-	-	-	-	-	-	.	.
CCOc1ccccc1NC(=O)N1CCc2ccccc2C1	-9	-	-	-	-	-	84	-
NC(=S)N=Nc1c(O)n(CCCl)c2ccccc12	-	-	-	-	-	-	.	.
O=C(c1cccs1)c1cn(CC(=O)N2CCc3ccccc3C2)c2ccccc12	-11	-	-	-	-	-	80	-
O=C(COc1cccc(NC(=O)c2cccc([N+](=O)[O-])c2)c1)c1ccc(Br)cc1	-11	-	-	-	-	-	96	0.15
COc1ccc(-n2sc3c(c2=S)-c2cc(OC)ccc2NC3(C)C)cc1	-	-	-	-	-	-	.	.
COc1ccccc1N(CC(=O)Nc1cccnc1)S(=O)(=O)c1ccccc1	-	-	-	-	-	-	.	.
CCOc1ccccc1C(=O)NCC(=O)OCCOc1cccc(Cl)c1	-10	-	-	-	-	-	100	-
COc1ccc(CSc2nnnn2-c2ccccc2)cc1	-	-	-	-	-	-	.	.
Cc1ccc(-n2c(C)cc(/C=N/Nc3ccc([N+](=O)[O-])cn3)c2C)cc1	-13	101	-	-	-	-	-	-
CCn1cc(C(=O)N[C@H](C(=O)NCCN2CCOCC2)C(C)C)c(=O)c2cc3c(cc21)OCO3	-	-	-	-	-	-	.	.
CN1CCC(N(C)C(=O)c2ccc(Cl)c(S(=O)(=O)N3CCc4ccccc43)c2)CC1	-	.	.	.	.	.	.	.

Screening results (PubChem)
